Reference: ChEMBL document CHEMBL4689842, “EUbOPEN Chemogenomics Library wave 1” (2021)

Legend:
U2OS = experiment: Multiplex assay against U2OS; format: toxicity, cell-based; conditions: human
Procedure, shortened: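 With compound added, live cells were imaged on a CQ1 microscope at 37°C and 5% CO2; staining with Hoechst33342, BioTracker Green Microtubule Cytoskeleton Dye, MitoTracker Red and Annexin V Alexa Fluor 680 had been done at seeding. The CellPathfinder machine-learning gating scheme split cells into Hoechst high-intensity objects or normal cells, normal cells into healthy, pyknosed or fragmented nuclei, and pyknosed cells into mitotic or apoptotic. The tubulin, mitochondrial-mass and membrane-permeability phenotypes are per cents of healthy-nucleus cells.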

Fibroblast = experiment: Incucyte cell viability with human fibroblast; format: toxicity, cell-based; conditions: 10 µM, compound concentration 10 uM; further: filed as whole numbers so only -1 and 0 and 1 occur
[1] = 12 h, 1 µM, compound concentration 1 uM, replicate 1
[2] = 12 h, 1 µM, compound concentration 1 uM, replicate 2
[3] = 12 h, 10 µM, compound concentration 10 uM, replicate 1
[4] = 12 h, 10 µM, compound concentration 10 uM, replicate 2
[5] = 24 h, 1 µM, compound concentration 1 uM, replicate 1
[6] = 24 h, 1 µM, compound concentration 1 uM, replicate 2
[7] = 24 h, 10 µM, compound concentration 10 uM, replicate 1
[8] = 24 h, 10 µM, compound concentration 10 uM, replicate 2
[9] = 48 h, 1 µM, compound concentration 1 uM, replicate 1
[10] = 48 h, 1 µM, compound concentration 1 uM, replicate 2
[11] = 48 h, 10 µM, compound concentration 10 uM, replicate 1
[12] = 48 h, 10 µM, compound concentration 10 uM, replicate 2

CCn1c(-c2nonc2N)nc2cnc(Oc3cccc(NC(=O)c4ccc(OCCN5CCOCC5)cc4)c3)cc21 [GSK-269962A]
Population Apoptotic (%) (U2OS; [1]): 43% | Population Fragmented Nuclei (%) (U2OS; [1]): 14% | Population Healthy Nuclei (%) (U2OS; [1]): 64% | Population Hoechst High Intensity Objects (%) (U2OS; [1]): 12% | Population Membrane Permeable-Phenotype (%) (U2OS; [1]): 13% | Population Mitochondria Different-Phenotype (%) (U2OS; [1]): 17% | Population Mitotic Cells (%) (U2OS; [1]): 56% | Population Normal (%) (U2OS; [1]): 87% | Population Pyknosed Nuclei (%) (U2OS; [1]): 21% | Population Tubulin-Different-Phenotype (%) (U2OS; [1]): 13% | Total Cell Count (U2OS; [1]): 156 | Population Apoptotic (%) (U2OS; [2]): 20% | Population Fragmented Nuclei (%) (U2OS; [2]): 20% | Population Healthy Nuclei (%) (U2OS; [2]): 72% | Population Hoechst High Intensity Objects (%) (U2OS; [2]): 2% | Population Membrane Permeable-Phenotype (%) (U2OS; [2]): 14% | Population Mitochondria Different-Phenotype (%) (U2OS; [2]): 16% | Population Mitotic Cells (%) (U2OS; [2]): 80% | Population Normal (%) (U2OS; [2]): 97% | Population Pyknosed Nuclei (%) (U2OS; [2]): 7% | Population Tubulin-Different-Phenotype (%) (U2OS; [2]): 14% | Total Cell Count (U2OS; [2]): 45 | Population Apoptotic (%) (U2OS; [3]): 50% | Population Fragmented Nuclei (%) (U2OS; [3]): 15% | Population Healthy Nuclei (%) (U2OS; [3]): 53% | Population Hoechst High Intensity Objects (%) (U2OS; [3]): 10% | Population Membrane Permeable-Phenotype (%) (U2OS; [3]): 36% | Population Mitochondria Different-Phenotype (%) (U2OS; [3]): 94% | Population Mitotic Cells (%) (U2OS; [3]): 49% | Population Normal (%) (U2OS; [3]): 90% | Population Pyknosed Nuclei (%) (U2OS; [3]): 30% | Total Cell Count (U2OS; [3]): 121 | Population Apoptotic (%) (U2OS; [4]): 31% | Population Fragmented Nuclei (%) (U2OS; [4]): 20% | Population Healthy Nuclei (%) (U2OS; [4]): 57% | Population Hoechst High Intensity Objects (%) (U2OS; [4]): 7% | Population Membrane Permeable-Phenotype (%) (U2OS; [4]): 45% | Population Mitochondria Different-Phenotype (%) (U2OS; [4]): 97% | Population Mitotic Cells (%) (U2OS; [4]): 68% | Population Normal (%) (U2OS; [4]): 92% | Population Pyknosed Nuclei (%) (U2OS; [4]): 22% | Population Tubulin-Different-Phenotype (%) (U2OS; [4]): 100% | Total Cell Count (U2OS; [4]): 71 | Population Apoptotic (%) (U2OS; [5]): 43% | Population Fragmented Nuclei (%) (U2OS; [5]): 10% | Population Healthy Nuclei (%) (U2OS; [5]): 71% | Population Hoechst High Intensity Objects (%) (U2OS; [5]): 7% | Population Membrane Permeable-Phenotype (%) (U2OS; [5]): 6% | Population Mitochondria Different-Phenotype (%) (U2OS; [5]): 18% | Population Mitotic Cells (%) (U2OS; [5]): 56% | Population Normal (%) (U2OS; [5]): 92% | Population Pyknosed Nuclei (%) (U2OS; [5]): 17% | Population Tubulin-Different-Phenotype (%) (U2OS; [5]): 8% | Total Cell Count (U2OS; [5]): 174 | Population Apoptotic (%) (U2OS; [6]): 75% | Population Fragmented Nuclei (%) (U2OS; [6]): 11% | Population Healthy Nuclei (%) (U2OS; [6]): 77% | Population Hoechst High Intensity Objects (%) (U2OS; [6]): 2% | Population Membrane Permeable-Phenotype (%) (U2OS; [6]): 1% | Population Mitochondria Different-Phenotype (%) (U2OS; [6]): 10% | Population Mitotic Cells (%) (U2OS; [6]): 25% | Population Normal (%) (U2OS; [6]): 97% | Population Pyknosed Nuclei (%) (U2OS; [6]): 11% | Population Tubulin-Different-Phenotype (%) (U2OS; [6]): 14% | Total Cell Count (U2OS; [6]): 59 | Population Apoptotic (%) (U2OS; [7]): 70% | Population Fragmented Nuclei (%) (U2OS; [7]): 13% | Population Healthy Nuclei (%) (U2OS; [7]): 55% | Population Hoechst High Intensity Objects (%) (U2OS; [7]): 9% | Population Membrane Permeable-Phenotype (%) (U2OS; [7]): 52% | Population Mitochondria Different-Phenotype (%) (U2OS; [7]): 98% | Population Mitotic Cells (%) (U2OS; [7]): 29% | Population Normal (%) (U2OS; [7]): 90% | Population Pyknosed Nuclei (%) (U2OS; [7]): 30% | Total Cell Count (U2OS; [7]): 138 | Population Apoptotic (%) (U2OS; [8]): 53% | Population Fragmented Nuclei (%) (U2OS; [8]): 30% | Population Healthy Nuclei (%) (U2OS; [8]): 52% | Population Hoechst High Intensity Objects (%) (U2OS; [8]): 5% | Population Membrane Permeable-Phenotype (%) (U2OS; [8]): 67% | Population Mitochondria Different-Phenotype (%) (U2OS; [8]): 97% | Population Mitotic Cells (%) (U2OS; [8]): 46% | Population Normal (%) (U2OS; [8]): 94% | Population Pyknosed Nuclei (%) (U2OS; [8]): 17% | Population Tubulin-Different-Phenotype (%) (U2OS; [8]): 100% | Total Cell Count (U2OS; [8]): 73 | Population Apoptotic (%) (U2OS; [9]): 48% | Population Fragmented Nuclei (%) (U2OS; [9]): 14% | Population Healthy Nuclei (%) (U2OS; [9]): 70% | Population Hoechst High Intensity Objects (%) (U2OS; [9]): 4% | Population Membrane Permeable-Phenotype (%) (U2OS; [9]): 7% | Population Mitochondria Different-Phenotype (%) (U2OS; [9]): 22% | Population Mitotic Cells (%) (U2OS; [9]): 52% | Population Normal (%) (U2OS; [9]): 95% | Population Pyknosed Nuclei (%) (U2OS; [9]): 15% | Population Tubulin-Different-Phenotype (%) (U2OS; [9]): 7% | Total Cell Count (U2OS; [9]): 230 | Population Apoptotic (%) (U2OS; [10]): 33% | Population Fragmented Nuclei (%) (U2OS; [10]): 10% | Population Healthy Nuclei (%) (U2OS; [10]): 81% | Population Hoechst High Intensity Objects (%) (U2OS; [10]): 7% | Population Membrane Permeable-Phenotype (%) (U2OS; [10]): 8% | Population Mitochondria Different-Phenotype (%) (U2OS; [10]): 11% | Population Mitotic Cells (%) (U2OS; [10]): 66% | Population Normal (%) (U2OS; [10]): 92% | Population Pyknosed Nuclei (%) (U2OS; [10]): 9% | Population Tubulin-Different-Phenotype (%) (U2OS; [10]): 17% | Total Cell Count (U2OS; [10]): 82 | Population Apoptotic (%) (U2OS; [11]): 64% | Population Fragmented Nuclei (%) (U2OS; [11]): 21% | Population Healthy Nuclei (%) (U2OS; [11]): 43% | Population Hoechst High Intensity Objects (%) (U2OS; [11]): 6% | Population Membrane Permeable-Phenotype (%) (U2OS; [11]): 71% | Population Mitochondria Different-Phenotype (%) (U2OS; [11]): 100% | Population Mitotic Cells (%) (U2OS; [11]): 35% | Population Normal (%) (U2OS; [11]): 93% | Population Pyknosed Nuclei (%) (U2OS; [11]): 34% | Population Tubulin-Different-Phenotype (%) (U2OS; [11]): 100% | Total Cell Count (U2OS; [11]): 169 | Population Apoptotic (%) (U2OS; [12]): 57% | Population Fragmented Nuclei (%) (U2OS; [12]): 13% | Population Healthy Nuclei (%) (U2OS; [12]): 59% | Population Hoechst High Intensity Objects (%) (U2OS; [12]): 10% | Population Membrane Permeable-Phenotype (%) (U2OS; [12]): 87% | Population Mitochondria Different-Phenotype (%) (U2OS; [12]): 97% | Population Mitotic Cells (%) (U2OS; [12]): 42% | Population Normal (%) (U2OS; [12]): 89% | Population Pyknosed Nuclei (%) (U2OS; [12]): 27% | Total Cell Count (U2OS; [12]): 108 | Growth Rate (Fibroblast; 0 h, replicate number 1, timepoint 0 hours): 0 | Growth Rate (Fibroblast; 24 h, replicate number 1, timepoint 24 hours): 1
